ChEMBL document CHEMBL4725404, “Design, synthesis and biological evaluation of 4-aryl-5-aminoalkyl-thiazole-2-amines derivatives as ROCK II inhibitors” (Bioorg Med Chem, 2020)

Key:
[1] = target: T1, Rho-associated protein kinase 2 (Homo sapiens, UniProt O75116); assay: Inhibition of ROCK2 (unknown origin) using C-terminus recombinant MBS (654-880 residues) as substrate at 10 uM incubated for 30 mins in presence of ATP by ELISA relative to control
How it was run: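 ROCK II activity ELISA kit; compounds screened at 10 µM for percent inhibition. Kinase reaction incubated at 30 °C for 30 min, then washed. Horseradish peroxidase-conjugated anti-AF20 antibody added for 30 min at room temperature. TMB substrate developed and absorbance read at 450 nm. Inhibition rate derived from OD450.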
Target sequence in this assay (O75116 whole entry, looked up, the tested form may be a part): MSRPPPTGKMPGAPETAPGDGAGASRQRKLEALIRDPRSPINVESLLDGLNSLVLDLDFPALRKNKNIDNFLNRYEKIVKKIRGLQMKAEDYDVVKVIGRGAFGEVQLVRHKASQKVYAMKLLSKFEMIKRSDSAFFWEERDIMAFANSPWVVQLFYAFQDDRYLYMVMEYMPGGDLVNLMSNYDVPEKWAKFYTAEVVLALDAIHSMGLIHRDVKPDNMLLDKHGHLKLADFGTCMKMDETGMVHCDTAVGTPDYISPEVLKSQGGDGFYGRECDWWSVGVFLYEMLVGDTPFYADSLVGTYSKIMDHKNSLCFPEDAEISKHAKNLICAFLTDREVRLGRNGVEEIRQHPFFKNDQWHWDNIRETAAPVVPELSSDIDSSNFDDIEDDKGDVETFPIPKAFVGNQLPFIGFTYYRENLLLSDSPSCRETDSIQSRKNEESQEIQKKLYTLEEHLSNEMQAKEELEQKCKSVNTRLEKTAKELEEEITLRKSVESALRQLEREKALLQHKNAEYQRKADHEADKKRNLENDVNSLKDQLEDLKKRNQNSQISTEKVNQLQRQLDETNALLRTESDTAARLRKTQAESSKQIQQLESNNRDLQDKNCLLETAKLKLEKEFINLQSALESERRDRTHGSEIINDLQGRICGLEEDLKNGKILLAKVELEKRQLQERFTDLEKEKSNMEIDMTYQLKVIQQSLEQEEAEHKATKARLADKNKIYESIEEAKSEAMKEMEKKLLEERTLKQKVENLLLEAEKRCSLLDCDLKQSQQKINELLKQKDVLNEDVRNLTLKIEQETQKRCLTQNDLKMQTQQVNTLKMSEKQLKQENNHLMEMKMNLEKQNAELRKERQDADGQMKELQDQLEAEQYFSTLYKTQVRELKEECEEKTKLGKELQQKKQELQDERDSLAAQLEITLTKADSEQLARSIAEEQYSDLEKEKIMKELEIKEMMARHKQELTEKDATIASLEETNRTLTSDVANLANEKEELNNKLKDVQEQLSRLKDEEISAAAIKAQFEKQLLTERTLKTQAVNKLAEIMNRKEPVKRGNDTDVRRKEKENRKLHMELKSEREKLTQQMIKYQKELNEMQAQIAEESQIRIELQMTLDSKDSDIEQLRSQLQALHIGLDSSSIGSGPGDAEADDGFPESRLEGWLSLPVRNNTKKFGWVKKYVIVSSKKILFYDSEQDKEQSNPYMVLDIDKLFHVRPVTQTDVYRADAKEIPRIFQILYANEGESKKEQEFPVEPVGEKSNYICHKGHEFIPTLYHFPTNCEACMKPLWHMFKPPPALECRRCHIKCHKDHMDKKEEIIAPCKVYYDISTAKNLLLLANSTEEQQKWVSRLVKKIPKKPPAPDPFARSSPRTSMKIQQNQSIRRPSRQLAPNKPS

[2] = target: T1, Rho-associated protein kinase 2; assay: Inhibition of ROCK2 (unknown origin) using C-terminus recombinant MBS (654-880 residues) as substrate incubated for 30 mins in presence of ATP by ELISA
How it was run: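 Compounds with significant single-point inhibition were run in full concentration–response in the ROCK II ELISA kit. Kinase step at 30 °C for 30 min, then wash. Anti-AF20 HRP antibody applied for 30 min at room temperature, followed by TMB colour development read at OD 450 nm. IC50 calculated by nonlinear regression of inhibition rates.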
Target sequence in this assay (O75116 whole entry, the tested form may be a part): as the sequence (O75116 whole entry, looked up, the tested form may be a part) above

Structure (SMILES) | inhibition [1] [%] | IC50 [2] [nM]
O=C(Nc1nc(-c2cccnc2)c(CN2CCCC2)s1)C1COc2ccccc2O1 (stereo not drawn) | 61.3 | 
O=C(Nc1nc(-c2cccnc2)c(CN2CCOCC2)s1)C1COc2ccccc2O1 (stereo not drawn) | 63.8 | 1730
O=C(Nc1nc(-c2ccncc2)c(N2CCOCC2)s1)C1COc2ccccc2O1 (stereo not drawn) | 76.3 | 130
O=C(Nc1nc(-c2ccncc2)c(CN2CCOCC2)s1)C1COc2ccccc2O1 (stereo not drawn) | 87.4 | 
O=C(Nc1nc(-c2cccnc2)c(CN2CCOCC2)s1)c1cccnc1 | 41.1 | 
O=C(Nc1nc(-c2ccncc2)c(CN2CCCC2)s1)c1ccncc1 | 47.6 | 
CN(C)C(=O)Cc1sc(NC(=O)C2COc3ccccc3O2)nc1-c1ccncc1 (stereo not drawn) | 56.9 | 8830
CN(C)Cc1sc(NC(=O)c2cccnc2)nc1-c1cccnc1 | 33.9 | 
O=C(Nc1nc(-c2cccnc2)c(CN2CCOCC2)s1)c1ccncc1 | 51.1 | 
O=C(Nc1nc(-c2ccncc2)c(CN2CCOCC2)s1)c1ccncc1 | 58.1 | 
CN1CCN(Cc2sc(NC(=O)c3cccnc3)nc2-c2cccnc2)CC1 | 32.1 | 
CN1CCN(c2sc(NC(=O)c3ccncc3)nc2-c2ccncc2)CC1 | 34.3 | 
CN(C)Cc1sc(NC(=O)C2COc3ccccc3O2)nc1-c1cccnc1 (stereo not drawn) | 58.1 | 4960

The remaining lines, values ahead:

inhibition [1] [%] | IC50 [2] [nM] | Structure (SMILES)
48.8 |  | CN(C)CCc1sc(NC(=O)c2ccncc2)nc1-c1ccncc1
78.5 | 90 | CN(C)CCc1sc(NC(=O)C2COc3ccccc3O2)nc1-c1ccncc1 (stereo not drawn)
91.3 |  | O=C(Nc1nc(-c2ccncc2)cs1)C1COc2ccccc2O1 (stereo not drawn)
32.1 |  | CC(C)N(C)c1sc(NC(=O)c2ccncc2)nc1-c1ccncc1
38.1 |  | CC(C)N(C)Cc1sc(NC(=O)c2cccnc2)nc1-c1cccnc1
38.1 |  | CN(C)C(=O)Cc1sc(NC(=O)c2ccncc2)nc1-c1ccncc1
52.2 |  | O=C(Nc1nc(-c2ccncc2)c(CN2CCOCC2)s1)c1cccnc1
48.2 |  | O=C(Nc1nc(-c2ccncc2)c(CN2CCCCC2)s1)c1ccncc1
35.3 |  | CN(C)Cc1sc(NC(=O)c2ccncc2)nc1-c1cccnc1
28.5 |  | O=C(Nc1nc(-c2cccnc2)c(CN2CCCCC2)s1)c1cccnc1
